Source: ChEMBL document CHEMBL3621052, “Small cyclic agonists of iron regulatory hormone hepcidin” (Bioorg Med Chem Lett, 2015)
The source made the active and inactive calls. The rule behind the calls is not given here. Starred links: 1 amine or outer side, 2 acyl side, 3 side chain; linkers in the order of their positions; H or OH if unused. Positions of bridges follow the written chain, without caps; N, C: chain ends. Non-standard residues stand in square brackets, D forms with d. Residues, ends and D or L forms follow the SMILES beside them. ξ: configuration not given here. *: point of attachment. CH2CONHCH2CH2NHCOCH2 = O=C(C[*:1])NCCNC(=O)C[*:2]; Propanoyl(3,3-Ph2) = O=C(CC(c1ccccc1)c1ccccc1)*; Pyridine(2,6-diCH2) = c1cc(C[*:1])nc(C[*:2])c1; X2 = O=C(CC(c1ccccc1)(c1ccccc1)c1ccccc1)*; dDip = N[C@@H](C(=O)O)C(c1ccccc1)c1ccccc1; X5 = c1cc(Cc2cccc(C[*:2])c2)cc(C[*:1])c1; Dip = N[C@H](C(=O)O)C(c1ccccc1)c1ccccc1; X7 = c1cc(Oc2ccc(C[*:2])cc2)ccc1C[*:1]; TBMB = c1c(C[*:1])cc(C[*:3])cc1C[*:2]; mXylylene = c1cc(C[*:1])cc(C[*:2])c1; oXylylene = c1ccc(C[*:2])c(C[*:1])c1; NH(CH2CH2O)2CH2CH2NH2 = NCCOCCOCCN*; X6 = c1cc(C[*:1])c2c(C[*:2])cccc2c1; pXylylene = c1cc(C[*:2])ccc1C[*:1]; Palmitoyl = CCCCCCCCCCCCCCCC(=O)*; X4 = c1cc(CSCCN[*:2])cc(C[*:1])c1; X3 = O=S(=O)(CC[*:1])CC[*:2]; ξF = NC(Cc1ccccc1)C(=O)O; Mpa = O=C(O)CCS

How the values were obtained:
Ferroportin = target: T1, Ferroportin (Homo sapiens, UniProt Q9NP59); assay: Agonist activity at GFP-fused human FPN transfected in HEK293 cells assessed as protein degradation after 24 hrs by flow cytometric analysis; assay type: cell-based
T1 sequence (Q9NP59 whole entry): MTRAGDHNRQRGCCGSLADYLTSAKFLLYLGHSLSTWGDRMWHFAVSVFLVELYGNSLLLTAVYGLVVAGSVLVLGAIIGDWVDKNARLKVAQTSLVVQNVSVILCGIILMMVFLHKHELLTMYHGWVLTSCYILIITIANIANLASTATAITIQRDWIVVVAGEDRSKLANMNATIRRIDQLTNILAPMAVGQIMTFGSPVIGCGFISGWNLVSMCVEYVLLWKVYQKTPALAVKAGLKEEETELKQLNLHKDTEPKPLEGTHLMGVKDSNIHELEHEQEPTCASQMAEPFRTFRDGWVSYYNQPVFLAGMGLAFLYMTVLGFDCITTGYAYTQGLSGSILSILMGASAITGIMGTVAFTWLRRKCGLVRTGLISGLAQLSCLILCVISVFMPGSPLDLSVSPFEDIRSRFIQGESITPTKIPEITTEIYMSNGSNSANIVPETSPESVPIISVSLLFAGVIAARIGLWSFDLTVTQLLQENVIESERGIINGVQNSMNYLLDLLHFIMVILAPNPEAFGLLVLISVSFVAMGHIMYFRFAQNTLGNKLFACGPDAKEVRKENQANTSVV
Method in brief: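 HEK293:TREX-Fpn-GFP cells (human ferroportin-GFP, doxycycline-inducible) plated on poly-D-lysine with 20 μM FAC, induced with 500 ng/mL doxycycline for 24 h, washed, then peptide-treated 24 h. Green fluorescence read by flow cytometry at 1 × 10^6 cells/mL, gated against uninduced cells. Activity expressed as fraction of hep25: 1 − [(Fx − Fhep25)/(Funtreated − Fhep25)]. 3–6 independent repeats.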

Mus musculus = assay: Decrease in serum iron level in C57BL/6 mouse at 100 nmol, sc after 24 hrs by colorimetric analysis; assay type: functional, organism-based
Method in brief: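 C57BL/6 mice on NIH 31 diet (iron 336 mg/kg). Single subcutaneous injection of 50, 100 or 200 nmoles peptide in 100 μL PBS; controls received PBS alone. Killed at 24 h, serum from cardiac blood. Serum iron by colorimetric assay (microplate, 50 μL serum). Percent decrease versus mean of PBS-injected mice.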

Plasma = assay: Metabolic stability in mouse plasma at 25 uM by LC/MS analysis; assay type: ADME, cell-free
Method in brief: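 Peptide from 10 mM DMSO stock added to fresh mouse plasma (final 25 μM), incubated at 37 °C. Samples (10 μL) taken at time-points and diluted into DMSO/ACN 1:1 with 0.1% TFA. Centrifuged 13000 rpm, 10 min. Supernatant analysed by triple-quadrupole LC/MS with NM4A-Me peptide as internal standard.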

Row | Compound | EC50 (Ferroportin) [nM] | further results
1 | N=C(N)NCCC[C@@H]1NC(=O)[C@H](CS)NC(=O)[C@H](CCCNC(=N)N)NC(=O)[C@H](NC(=O)CC(c2ccccc2)c2ccccc2)CSCc2cccc(c2)CSCCNC(=O)[C@H](Cc2ccccc2)NC1=O | 269 | 
2 | CCCCCCCCCCCCCCCCNC(=O)CN(CC(N)=O)C(=O)CCCCCNC(=O)C[C@H](Cc1ccccc1)NC(=O)[C@H](CCCNC(=N)N)NC(=O)[C@H](CS)NC(=O)[C@H](CCCNC(=N)N)NC(=O)C[C@@H]1CCCN1C(=O)[C@@H](NC(=O)[C@H](Cc1c[nH]cn1)NC(=O)[C@@H](NC(=O)CNCC(=O)O)[C@@H](C)O)C(c1ccccc1)c1ccccc1 |  | Activity (Mus musculus): Active; Stability (Plasma): Stable
3 | C[C@@H](O)[C@H](NC(=O)CNCC(=O)O)C(=O)N[C@H]1CSCc2cccc(c2)CSC[C@@H](C(N)=O)NC(=O)[C@H](Cc2ccccc2)NC(=O)[C@H](CCCNC(=N)N)NC(=O)[C@H](CS)NC(=O)[C@H](CCCNC(=N)N)NC(=O)[C@@H]2CCCN2C(=O)[C@H](Cc2ccccc2)NC1=O | 532 | 
4 | C[C@@H](O)[C@H](NC(=O)CNCC(=O)O)C(=O)N[C@H]1CSCc2cccc(c2)CSC[C@@H](C(N)=O)NC(=O)[C@H](Cc2ccccc2)NC(=O)[C@H](CCCNC(=N)N)NC(=O)[C@H](CS)NC(=O)[C@H](CCCNC(=N)N)NC(=O)[C@@H]2CCCN2C(=O)[C@H](C(c2ccccc2)c2ccccc2)NC1=O | 75.1 | 
5 | CC(=O)N[C@H]1CSCC(=O)NCCNC(=O)CSC[C@@H](C(N)=O)NC(=O)[C@H](Cc2ccccc2)NC(=O)[C@H](CCCNC(=N)N)NC(=O)[C@H](CS)NC(=O)[C@H](CCCNC(=N)N)NC(=O)[C@@H]2CCCN2C(=O)[C@H](Cc2ccccc2)NC1=O (Ac-CFPRCRFC-NH2; linker 1-8 via CH2CONHCH2CH2NHCOCH2) | > 600 | 
6 | CC(=O)N[C@H]1CSCc2cccc(n2)CSC[C@@H](C(N)=O)NC(=O)[C@H](Cc2ccccc2)NC(=O)[C@H](CCCNC(=N)N)NC(=O)[C@H](CS)NC(=O)[C@H](CCCNC(=N)N)NC(=O)[C@@H]2CCCN2C(=O)[C@H](Cc2ccccc2)NC1=O (Ac-CFPRCRFC-NH2; linker 1-8 via Pyridine(2,6-diCH2)) | > 600 | 
7 | CC(=O)N[C@H]1CSCCS(=O)(=O)CCSC[C@@H](C(N)=O)NC(=O)[C@H](Cc2ccccc2)NC(=O)[C@H](CCCNC(=N)N)NC(=O)[C@H](CS)NC(=O)[C@H](CCCNC(=N)N)NC(=O)[C@@H]2CCCN2C(=O)[C@H](Cc2ccccc2)NC1=O (Ac-CFPRCRFC-NH2; linker 1-8 via X3) | > 600 | 
8 | CC(=O)N[C@H]1CSCc2cccc(c2)Cc2cccc(c2)CSC[C@@H](C(N)=O)NC(=O)[C@H](Cc2ccccc2)NC(=O)[C@H](CCCNC(=N)N)NC(=O)[C@H](CS)NC(=O)[C@H](CCCNC(=N)N)NC(=O)[C@@H]2CCCN2C(=O)[C@H](Cc2ccccc2)NC1=O (Ac-CFPRCRFC-NH2; linker 1-8 via X5) | 517 | 
9 | CC(=O)N[C@H]1CSCc2cccc3cccc(c23)CSC[C@@H](C(N)=O)NC(=O)[C@H](Cc2ccccc2)NC(=O)[C@H](CCCNC(=N)N)NC(=O)[C@H](CS)NC(=O)[C@H](CCCNC(=N)N)NC(=O)[C@@H]2CCCN2C(=O)[C@H](Cc2ccccc2)NC1=O (Ac-CFPRCRFC-NH2; linker 1-8 via X6) | > 600 | 
10 | CC(=O)N[C@H]1CSCc2ccc(cc2)Oc2ccc(cc2)CSC[C@@H](C(N)=O)NC(=O)[C@H](Cc2ccccc2)NC(=O)[C@H](CCCNC(=N)N)NC(=O)[C@H](CS)NC(=O)[C@H](CCCNC(=N)N)NC(=O)[C@@H]2CCCN2C(=O)[C@H](Cc2ccccc2)NC1=O (Ac-CFPRCRFC-NH2; linker 1-8 via X7) | 477 | 
11 | CC(=O)N[C@H]1CSCc2cccc(c2)CSC[C@@H](C(N)=O)NC(=O)[C@H](Cc2ccccc2)NC(=O)[C@H](CCCNC(=N)N)NC(=O)[C@H](CS)NC(=O)[C@H](CCCNC(=N)N)NC(=O)[C@@H]2CCCN2C(=O)[C@H](Cc2ccccc2)NC1=O (Ac-CFPRCRFC-NH2; linker 1-8 via mXylylene) | 272 | 
12 | CC(=O)N[C@H]1CSCc2ccccc2CSC[C@@H](C(N)=O)NC(=O)[C@H](Cc2ccccc2)NC(=O)[C@H](CCCNC(=N)N)NC(=O)[C@H](CS)NC(=O)[C@H](CCCNC(=N)N)NC(=O)[C@@H]2CCCN2C(=O)[C@H](Cc2ccccc2)NC1=O (Ac-CFPRCRFC-NH2; linker 1-8 via oXylylene) | 599 | 
13 | CC(=O)N[C@H]1CSCc2ccc(cc2)CSC[C@@H](C(N)=O)NC(=O)[C@H](Cc2ccccc2)NC(=O)[C@H](CCCNC(=N)N)NC(=O)[C@H](CS)NC(=O)[C@H](CCCNC(=N)N)NC(=O)[C@@H]2CCCN2C(=O)[C@H](Cc2ccccc2)NC1=O (Ac-CFPRCRFC-NH2; linker 1-8 via pXylylene) | 586 | 
14 | CC(=O)N[C@H]1CSCc2cc3cc(c2)CSC[C@H](NC(=O)C(Cc2ccccc2)NC(=O)[C@H](CCCNC(=N)N)NC(=O)[C@H](CS)NC(=O)[C@H](CCCNC(=N)N)NC(=O)[C@@H]2CCCN2C(=O)[C@H](Cc2ccccc2)NC1=O)C(=O)N[C@@H](Cc1ccccc1)C(=O)N1CCC[C@H]1C(=O)N[C@@H](CCCNC(=N)N)C(=O)N[C@@H](CS)C(=O)N[C@@H](CCCNC(=N)N)C(=O)N[C@@H](Cc1ccccc1)C(=O)N[C@H](C(N)=O)CSC3 (some centres undefined) (Ac-CFPRCR[ξF]CFPRCRFC-NH2; linker 1-8-15 via TBMB) | > 600 | 
15 | CC(=O)N[C@H]1CSCc2cccc(c2)CSC[C@@H](C(N)=O)NC(=O)[C@H](Cc2ccccc2)NC(=O)[C@H](CCCNC(=N)N)NC(=O)[C@H](CS)NC(=O)[C@H](CCCNC(=N)N)NC(=O)[C@@H]2CCCN2C(=O)[C@H](C(c2ccccc2)c2ccccc2)NC1=O (Ac-C[Dip]PRCRFC-NH2; linker 1-8 via mXylylene) | 54.3 | 
16 | CC(=O)N[C@H]1CSCc2cccc(c2)CSC[C@@H](C(=O)NCCOCCOCCN)NC(=O)[C@H](Cc2ccccc2)NC(=O)[C@H](CCCNC(=N)N)NC(=O)[C@H](CS)NC(=O)[C@H](CCCNC(=N)N)NC(=O)[C@@H]2CCCN2C(=O)[C@H](C(c2ccccc2)c2ccccc2)NC1=O (Ac-C[Dip]PRCRFC-{NH(CH2CH2O)2CH2CH2NH2}; linker 1-8 via mXylylene) | 165 | 
17 | CCCCCCCCCCCCCCCC(=O)N[C@H]1CSCc2cccc(c2)CSCCNC(=O)[C@H](Cc2ccccc2)NC(=O)[C@H](CCCNC(=N)N)NC(=O)[C@H](CS)NC(=O)[C@H](CCCNC(=N)N)NC(=O)[C@@H]2CCCN2C(=O)[C@H](C(c2ccccc2)c2ccccc2)NC1=O (Palmitoyl-C[Dip]PRCRF; linker 1-C via X4) | 369 | 
18 | CCCCCCCCCCCCCCCC(=O)N[C@H]1CSCc2cccc(c2)CSC[C@@H](C(N)=O)NC(=O)[C@H](Cc2ccccc2)NC(=O)[C@H](CCCNC(=N)N)NC(=O)[C@H](CS)NC(=O)[C@H](CCCNC(=N)N)NC(=O)[C@@H]2CCCN2C(=O)[C@H](C(c2ccccc2)c2ccccc2)NC1=O (Palmitoyl-C[Dip]PRCRFC-NH2; linker 1-8 via mXylylene) | > 600 | 
19 | CCCCCCCCCCCCCCCC(=O)N[C@H](C(=O)N[C@H]1CSCc2cccc(c2)CSCCNC(=O)[C@H](Cc2ccccc2)NC(=O)[C@H](CCCNC(=N)N)NC(=O)[C@H](CS)NC(=O)[C@H](CCCNC(=N)N)NC1=O)C(c1ccccc1)c1ccccc1 (Palmitoyl-[Dip]CRCRF; linker 2-C via X4) | > 600 | 
20 | CCCCCCCCCCCCCCCC(=O)N[C@@H](C(=O)N[C@H]1CSCc2cccc(c2)CSCCNC(=O)[C@H](Cc2ccccc2)NC(=O)[C@H](CCCNC(=N)N)NC(=O)[C@H](CS)NC(=O)[C@H](CCCNC(=N)N)NC1=O)C(c1ccccc1)c1ccccc1 (Palmitoyl-[dDip]CRCRF; linker 2-C via X4) | 458 | 
21 | N=C(N)NCCC[C@@H]1NC(=O)[C@@H](NC(=O)CC(c2ccccc2)(c2ccccc2)c2ccccc2)CSCc2cccc(c2)CSC[C@@H](C(N)=O)NC(=O)[C@H](Cc2ccccc2)NC(=O)[C@H](CCCNC(=N)N)NC(=O)[C@H](CS)NC1=O (X2-CRCRFC-NH2; linker 1-6 via mXylylene) | 113 | 
22 | N=C(N)NCCC[C@@H]1NC(=O)[C@H](CS)NC(=O)[C@H](CCCNC(=N)N)NC(=O)[C@@H]2CCCN2C(=O)[C@H](C(c2ccccc2)c2ccccc2)NC(=O)CCSCc2cccc(c2)CSC[C@@H](C(=O)NCCOCCOCCN)NC(=O)[C@H](Cc2ccccc2)NC1=O ([Mpa][Dip]PRCRFC-{NH(CH2CH2O)2CH2CH2NH2}; linker 1-8 via mXylylene) | 92.3 | 
23 | N=C(N)NCCC[C@@H]1NC(=O)[C@H](CS)NC(=O)[C@H](CCCNC(=N)N)NC(=O)[C@H](NC(=O)CC(c2ccccc2)c2ccccc2)CSCc2cccc(c2)CSC[C@@H](C(N)=O)NC(=O)[C@H](Cc2ccccc2)NC1=O ({Propanoyl(3,3-Ph2)}-[dC]RCRFC-NH2; linker 1-6 via mXylylene) | 335 | 
